In ChEMBL document CHEMBL1136707, “From pure FPP to mixed FPP and CAAX competitive inhibitors of farnesyl protein transferase” (Bioorg Med Chem Lett, 2003):

Columns and labels:
[1] = target: T1, Protein farnesyltransferase (Bos taurus) (UniProt P29702+P49355); test: Inhibition of FPTase at 100 nM using 5 uM FPP as substrate; format: protein-complex assay
Outline: (§1)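 FPP-dependence study using purified bovine FPTase. Dansyl-GCVLS peptide was held at a fixed level of […] while FPP concentration was varied. Inhibitor was tested at a single fixed concentration, and the read-out was percent inhibition of farnesylation.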

[2] = target: T1, Protein farnesyltransferase (Bos taurus); test: Inhibition of FPTase at 100 nM using 1 uM Dansyl-GCVLS; format: protein-complex assay
Outline: (§2)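 Peptide-dependence study using purified bovine FPTase. Dansyl-GCVLS substrate concentration was varied with the inhibitor at a single fixed concentration, and activity was reported as percent enzyme inhibition.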

[3] = target: T1, Protein farnesyltransferase (Bos taurus); test: Inhibition of FPTase at 100 nM using 0.5 uM Dansyl-GCVLS; format: protein-complex assay; outline: as §2
[4] = target: T1, Protein farnesyltransferase (Bos taurus); test: Inhibition of FPTase at 100 nM using 10 uM Dansyl-GCVLS; format: protein-complex assay; outline: as §2
[5] = target: T1, Protein farnesyltransferase (Bos taurus); test: Inhibition of FPTase at 100 nM using 20 uM FPP as substrate; format: protein-complex assay; outline: as §1
[6] = target: T1, Protein farnesyltransferase (Bos taurus); test: Inhibition of FPTase at 100 nM using 2 uM FPP as substrate; format: protein-complex assay; outline: as §1
[7] = target: Protein farnesyltransferase (Bos taurus, UniProt P29702+P49355); test: In vitro inhibition of bovine Farnesyl transferase; format: protein-complex assay
Outline: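 Purified bovine FPTase, assayed as in ref 15, with dansyl-GCVLS peptide and FPP as substrates, both at […].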

[8] = target: T1, Protein farnesyltransferase (Bos taurus); test: Inhibition of FPTase at 100 nM using 20 uM Dansyl-GCVLS; format: protein-complex assay; outline: as §2
[9] = target: T1, Protein farnesyltransferase (Bos taurus); test: Inhibition of FPTase at 100 nM using 5 uM Dansyl-GCVLS; format: protein-complex assay; outline: as §2
[10] = target: Protein farnesyltransferase (Homo sapiens, UniProt P49354+P49356); test: Inhibition of farnesylation of H-Ras in DLD-1 cells; format: functional, cell-based
[11] = target: T1, Protein farnesyltransferase (Bos taurus); test: Inhibition of FPTase at 100 nM using 2 uM Dansyl-GCVLS; format: protein-complex assay; outline: as §2
[12] = target: T1, Protein farnesyltransferase (Bos taurus); test: Inhibition of FPTase at 100 nM using 10 uM FPP as substrate; format: protein-complex assay; outline: as §1
[13] = target: T1, Protein farnesyltransferase (Bos taurus); test: Inhibition of FPTase at 100 nM using 0.5 uM FPP as substrate
[14] = target: T1, Protein farnesyltransferase (Bos taurus); test: Inhibition of FPTase at 10 nM using 2 uM Dansyl-GCVLS; format: protein-complex assay; outline: as §2
[15] = target: T1, Protein farnesyltransferase (Bos taurus); test: Inhibition of FPTase at 10 nM using 10 uM Dansyl-GCVLS; format: protein-complex assay; outline: as §2
[16] = target: T1, Protein farnesyltransferase (Bos taurus); test: Inhibition of FPTase at 10 nM using 20 uM Dansyl-GCVLS; format: protein-complex assay; outline: as §2
[17] = target: T1, Protein farnesyltransferase (Bos taurus); test: Inhibition of FPTase at 10 nM using 20 uM FPP as substrate; format: protein-complex assay; outline: as §1
[18] = target: T1, Protein farnesyltransferase (Bos taurus); test: Inhibition of FPTase at 10 nM using 0.5 uM Dansyl-GCVLS; format: protein-complex assay; outline: as §2
[19] = target: T1, Protein farnesyltransferase (Bos taurus); test: Inhibition of FPTase at 10 nM using 0.5 uM FPP as substrate; format: protein-complex assay; outline: as §1
[20] = target: T1, Protein farnesyltransferase (Bos taurus); test: Inhibition of FPTase at 10 nM using 10 uM FPP as substrate; format: protein-complex assay; outline: as §1
[21] = target: T1, Protein farnesyltransferase (Bos taurus); test: Inhibition of FPTase at 10 nM using 1 uM FPP as substrate; format: protein-complex assay; outline: as §1
[22] = target: T1, Protein farnesyltransferase (Bos taurus); test: Inhibition of FPTase at 10 nM using 5 uM FPP as substrate; format: protein-complex assay; outline: as §1
[23] = target: T1, Protein farnesyltransferase (Bos taurus); test: Inhibition of FPTase at 10 nM using 2 uM FPP as substrate; format: protein-complex assay; outline: as §1
[24] = target: T1, Protein farnesyltransferase (Bos taurus); test: Inhibition of FPTase at 10 nM using 1 uM Dansyl-GCVLS; format: protein-complex assay; outline: as §2

CC(C)=CCC/C(C)=C/CC/C(C)=C/CC(C(=O)N[C@@H](Cc1ccccc1)C(=O)O)P(=O)(O)O (stereo partly drawn)
inhibition [1]: 9%
inhibition ([1]; in the assay text read “1 uM FPP” for “5 uM FPP”): 72%
inhibition [2]: 42%
inhibition [3]: 43%
inhibition [4]: 33%
inhibition [5]: 10%
inhibition [6]: 37%
IC50 [7]: 83 nM
inhibition [8]: 38%
inhibition [9]: 34%
IC50 [10]: > 10000 nM
inhibition [11]: 41%
inhibition [12]: 9%
inhibition [13]: 80%

CC(C)=CCC/C(C)=C/CC/C(C)=C/CC(C(=O)N[C@@H](Cc1ccccc1)C(=O)O)N(Cc1cncn1C)S(=O)(=O)c1ccccc1 (stereo partly drawn)
IC50 [7]: 470 nM
IC50 [10]: 10000 nM

CC(C)=CCC/C(C)=C/CC/C(C)=C/CC(NCc1cncn1Cc1ccc(C#N)cc1)C(=O)N[C@@H](Cc1ccccc1)C(=O)O (stereo partly drawn)
IC50 [10]: 5000 nM

CC(C)=CCC/C(C)=C/CC/C(C)=C/CC(C(=O)NCc1ccccc1)N(Cc1cncn1Cc1ccc(C#N)cc1)S(=O)(=O)c1ccccc1 (stereo not drawn)
IC50 [7]: 40 nM
IC50 [10]: > 10000 nM

CC(C)=CCC/C(C)=C/CC/C(C)=C/CC(NCc1cncn1Cc1ccc(C#N)cc1)C(=O)NCc1ccccc1 (stereo not drawn)
inhibition [14]: 38%
inhibition [15]: 14%
inhibition [16]: 3%
inhibition [17]: 32%
inhibition [18]: 49%
inhibition [19]: 54%
IC50 [7]: 6 nM
inhibition [20]: 36%
inhibition ([9]; 10 nM, in the assay text read “10 nM” for “100 nM”): 27%
IC50 [10]: 1000 nM
inhibition [21]: 55%
inhibition [22]: 38%
inhibition [23]: 42%
inhibition [24]: 41%

CC(C)=CCC/C(C)=C/CC/C(C)=C/CC1C(=O)N(Cc2ccccc2)C(=O)N1Cc1cncn1C (stereo not drawn)
IC50 [7]: 700 nM

CC(C)=CCC/C(C)=C/CC/C(C)=C/CC(NCc1cncn1C)C(=O)NCc1ccccc1 (stereo not drawn)
IC50 [7]: > 10000 nM

CC(C)=CCC/C(C)=C/CC/C(C)=C/CC(C(=O)NCc1ccccc1)N(Cc1cncn1C)S(=O)(=O)c1ccccc1 (stereo not drawn)
IC50 [7]: 670 nM
IC50 [10]: 1000 nM

CC(C)=CCC/C(C)=C/CC/C(C)=C/CC1C(=O)N(Cc2ccccc2)C(=O)N1Cc1cncn1Cc1ccc(C#N)cc1 (stereo not drawn)
IC50 [7]: 200 nM
